The source of these data is paper PMC2193344 (The Journal of Experimental Medicine, 2001).

Assay [1] addresses T1, transporter associated with antigen processing (TAP) (Homo sapiens, UniProt Q03518+Q03519).
T1 sequence (Q03518 1-748): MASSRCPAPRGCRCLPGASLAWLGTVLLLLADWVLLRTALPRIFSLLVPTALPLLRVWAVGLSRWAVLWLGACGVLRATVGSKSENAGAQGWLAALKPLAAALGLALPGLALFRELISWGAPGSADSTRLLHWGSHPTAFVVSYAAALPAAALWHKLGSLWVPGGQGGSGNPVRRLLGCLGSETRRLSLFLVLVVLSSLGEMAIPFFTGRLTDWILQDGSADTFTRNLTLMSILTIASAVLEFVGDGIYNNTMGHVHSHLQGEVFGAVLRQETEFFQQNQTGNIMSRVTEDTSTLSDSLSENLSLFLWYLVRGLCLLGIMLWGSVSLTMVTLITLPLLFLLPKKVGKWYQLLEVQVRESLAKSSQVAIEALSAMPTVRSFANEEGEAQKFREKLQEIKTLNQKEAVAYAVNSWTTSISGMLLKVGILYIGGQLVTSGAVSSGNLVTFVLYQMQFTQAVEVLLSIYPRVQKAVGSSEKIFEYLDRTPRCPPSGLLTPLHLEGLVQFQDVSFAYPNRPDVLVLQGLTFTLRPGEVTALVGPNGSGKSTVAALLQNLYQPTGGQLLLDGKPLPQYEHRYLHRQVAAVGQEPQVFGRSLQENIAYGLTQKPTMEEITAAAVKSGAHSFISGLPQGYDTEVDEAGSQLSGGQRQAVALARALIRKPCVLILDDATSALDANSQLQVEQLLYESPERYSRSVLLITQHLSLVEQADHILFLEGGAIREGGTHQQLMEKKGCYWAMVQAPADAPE
T1 sequence (Q03519 1-686): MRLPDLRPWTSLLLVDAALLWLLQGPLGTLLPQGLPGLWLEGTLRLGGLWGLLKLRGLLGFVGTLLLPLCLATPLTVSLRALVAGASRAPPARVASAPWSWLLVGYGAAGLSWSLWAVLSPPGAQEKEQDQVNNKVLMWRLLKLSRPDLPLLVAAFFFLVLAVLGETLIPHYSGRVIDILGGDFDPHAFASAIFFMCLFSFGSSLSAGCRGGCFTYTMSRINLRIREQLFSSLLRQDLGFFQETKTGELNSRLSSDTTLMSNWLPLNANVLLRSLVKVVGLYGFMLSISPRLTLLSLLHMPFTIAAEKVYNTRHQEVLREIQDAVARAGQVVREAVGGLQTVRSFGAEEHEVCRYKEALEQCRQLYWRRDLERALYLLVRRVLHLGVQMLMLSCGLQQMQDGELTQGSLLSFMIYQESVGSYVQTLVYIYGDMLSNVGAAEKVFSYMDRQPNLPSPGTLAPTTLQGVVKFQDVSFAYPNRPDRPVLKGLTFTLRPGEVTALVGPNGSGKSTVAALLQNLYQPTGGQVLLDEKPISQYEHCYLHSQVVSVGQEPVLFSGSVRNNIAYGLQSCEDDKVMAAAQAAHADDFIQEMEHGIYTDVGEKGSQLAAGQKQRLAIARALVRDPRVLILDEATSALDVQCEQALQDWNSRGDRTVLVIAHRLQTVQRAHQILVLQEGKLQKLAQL
As to the kind of experiment: Streptolysin O peptide transport assay. In kind it is biochemical. An outline of the steps:
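TAP+ T1 TxB hybrid cells (10^6/sample; grown in RPMI 1640, 4 mM Hepes, 5% FCS, 3 mM l-glutamine) permeabilised with streptolysin O (15 U/ml) for 15 min on ice. Then 5 min at 37°C with 100 ng chloramine-T 125I-labelled reporter peptide, ATP (100 mM stock) and competitor peptide dilutions. TAP-negative T2 cells served as negative control. Duplicates; triplicates for T2 and uninhibited T1.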

The target in a further assay is HLA-A*0201 molecules (Homo sapiens, UniProt P04439, D140Y/D185E/D98H/E176V/E277Q/G131W/G231S/I119V/I121R/I166T/I218V/L300P/L318F/N151K/N90K/P208A/P217A/Q86G/Q94H/R138H/R169H/T345S). Description: Class I peptide-binding affinity assay.

Ends that are not written are not given here.

By IC50 is commonly meant the concentration at which inhibition is half-maximal. Read a high IC50 as a need for much substance. Take HPTLDKVLEV [HPTLDKVLEV]: the IC50 in assay [1] came to 355 µM.

As for KSADHPTLDKVLEV [KSADHPTLDKVLEV], the IC50 in assay [1] came to 102 µM. This IC50 is about 3.5-fold lower than that of the sequence before. The sequence PTLDKVLEV [PTLDKVLEV] returned an IC50 in assay [1] of 175 µM. For the sequence RTLDKVLEV [RTLDKVLEV], the IC50 was 0.04 µM at HLA-A*0201 molecules and 30 to 45 µM in assay [1].
